Activity calls are given as the source filed them. The calls are words filed in the database; no cut-off is given here. Square brackets hold non-standard residues; d marks the D form. Peptide text beside a SMILES is read from it. Dap = NC[C@H](N)C(=O)O
Experiments:
Melanocortin receptor 4 [1] = molecular target: T1, Melanocortin receptor 4 (Homo sapiens, UniProt P32245); assay: Ratio of IC50 for MDE6-82-1c to IC50 for test compound for displacement of [125I]-NDP-MSH from human melanocortin receptor 4 […] incubated for 1 hr by automatic gamma counting method; format: cell membranes
T1 sequence (P32245 whole entry): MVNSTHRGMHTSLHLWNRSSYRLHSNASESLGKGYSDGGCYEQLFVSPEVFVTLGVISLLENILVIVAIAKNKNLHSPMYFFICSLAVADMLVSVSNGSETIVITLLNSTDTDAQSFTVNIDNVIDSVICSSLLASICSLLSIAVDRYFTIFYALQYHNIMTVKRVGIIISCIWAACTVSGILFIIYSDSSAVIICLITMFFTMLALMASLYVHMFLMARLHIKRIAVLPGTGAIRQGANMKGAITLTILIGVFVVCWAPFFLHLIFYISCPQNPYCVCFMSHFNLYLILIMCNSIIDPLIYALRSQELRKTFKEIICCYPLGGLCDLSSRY

Melanocortin receptor 3 [2] = molecular target: T2, Melanocortin receptor 3 (Mus musculus, UniProt P33033); assay: Antagonist activity at mouse melanocortin receptor 3 expressed in HEK293 cells assessed as inhibition of NDP-MSH-induced cAMP accumulation incubated for 2 hrs by cAMP Alpha-screen assay based Schild analysis; format: functional, cell-based; conditions: read-out: pA2 (converted)
T2 sequence (P33033 whole entry): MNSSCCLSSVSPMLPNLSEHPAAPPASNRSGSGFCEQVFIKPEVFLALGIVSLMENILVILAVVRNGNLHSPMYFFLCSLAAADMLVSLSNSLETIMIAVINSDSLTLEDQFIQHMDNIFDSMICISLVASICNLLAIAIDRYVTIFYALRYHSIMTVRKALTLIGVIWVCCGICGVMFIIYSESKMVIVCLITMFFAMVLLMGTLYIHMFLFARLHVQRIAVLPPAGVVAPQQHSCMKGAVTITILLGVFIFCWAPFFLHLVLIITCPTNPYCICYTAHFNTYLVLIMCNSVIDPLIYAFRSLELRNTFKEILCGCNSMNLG
Procedure, shortened: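 NDP-MSH (10−6 to 10−12) plus antagonist at 10,000, 5,000, 1,000 and 500 nM, 2 h dark at room temperature. AlphaScreen cAMP read after lysis/bead step 2 h. Schild pA2; duplicates, at least three independent experiments.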

[3] = molecular target: Melanocortin receptor 4 (Mus musculus) (UniProt P56450); assay: Agonist activity at mouse melanocortin receptor 4 expressed in HEK293 cells assessed as stimulation of cAMP accumulation at 100 uM incubated for 2 hrs by cAMP Alpha-screen assay relative to control; format: functional, cell-based
Melanocortin receptor 4 (Mus musculus), sequence (P56450 whole entry): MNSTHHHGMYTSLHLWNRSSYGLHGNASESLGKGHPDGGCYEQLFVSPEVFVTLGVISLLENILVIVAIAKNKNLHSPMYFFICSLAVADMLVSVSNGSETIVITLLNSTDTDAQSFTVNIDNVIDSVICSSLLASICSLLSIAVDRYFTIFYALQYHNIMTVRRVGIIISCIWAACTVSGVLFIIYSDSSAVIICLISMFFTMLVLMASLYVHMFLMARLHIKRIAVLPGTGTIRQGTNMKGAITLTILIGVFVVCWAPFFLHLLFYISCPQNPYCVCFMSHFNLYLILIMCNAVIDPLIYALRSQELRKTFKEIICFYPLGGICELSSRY

Melanocortin receptor 5 [4] = molecular target: T3, Melanocortin receptor 5 (Mus musculus, UniProt P41149); assay: Displacement of [125I]-NDP-MSH from mouse melanocortin receptor 5 expressed in HEK293 cell mebranes incubated for 1 hr by automatic gamma counting method; format: cell-based
T3 sequence (P41149 whole entry): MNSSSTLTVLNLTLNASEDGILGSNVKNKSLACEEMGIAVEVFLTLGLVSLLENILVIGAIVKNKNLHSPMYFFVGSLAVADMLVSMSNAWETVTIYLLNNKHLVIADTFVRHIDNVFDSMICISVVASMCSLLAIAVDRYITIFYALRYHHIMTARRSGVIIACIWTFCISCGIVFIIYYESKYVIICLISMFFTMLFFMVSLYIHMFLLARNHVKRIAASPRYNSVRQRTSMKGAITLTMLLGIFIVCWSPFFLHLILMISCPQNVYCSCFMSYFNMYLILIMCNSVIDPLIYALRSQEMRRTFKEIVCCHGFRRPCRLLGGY

Melanocortin receptor 4 [5] = molecular target: T1, Melanocortin receptor 4; assay: Inverse agonist activity at human melanocortin receptor 4 expressed in HEK293 cells assessed as inhibition of basal cAMP accumulation incubated for 2 hrs by cAMP Alpha-screen assay; format: functional, cell-based
Procedure, shortened: (§1)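 AlphaScreen cAMP assay in stably transfected HEK293 cells, with 10,000 cells/well in IBMX-containing HBSS/HEPES buffer pH 7.4. Peptide alone, up to 100 μM, 2 h at room temperature in the dark, then 2 h lysis/detection. Inverse agonism taken as percent decrease of cAMP from basal, relative to maximal NDP-MSH signal, at 100 μM. Duplicates, three independent experiments.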

Melanocortin receptor 4 [6] = molecular target: T1, Melanocortin receptor 4; assay: Antagonist activity at human melanocortin receptor 4 expressed in HEK293 cells assessed as inhibition of NDP-MSH-induced cAMP accumulation incubated for 2 hrs by cAMP Alpha-screen assay based Schild analysis; format: functional, cell-based; conditions: read-out: pA2 (converted)
[7] = molecular target: Melanocortin receptor 4 (Mus musculus) (UniProt P56450); assay: Ratio of IC50 for MDE6-82-1c to IC50 for test compound for displacement of [125I]-NDP-MSH from mouse melanocortin receptor 4 […] incubated for 1 hr by automatic gamma counting method
Melanocortin receptor 4 [8] = molecular target: T4, Melanocortin receptor 4 (Mus musculus, UniProt P56450); assay: Antagonist activity at mouse melanocortin receptor 4 expressed in HEK293 cells assessed as inhibition of NDP-MSH-induced cAMP accumulation incubated for 2 hrs by cAMP Alpha-screen assay based Schild analysis; format: functional, cell-based; conditions: read-out: pA2 (converted)
T4 sequence (P56450 whole entry): as the sequence (P56450 whole entry) above

[9] = molecular target: Melanocortin receptor 3 (Mus musculus) (UniProt P33033); assay: Agonist activity at mouse melanocortin receptor 3 expressed in HEK293 cells assessed as stimulation of cAMP accumulation at 100 uM incubated for 2 hrs by cAMP Alpha-screen assay relative to control; format: functional, cell-based
Melanocortin receptor 3 (Mus musculus), sequence (P33033 whole entry): as the sequence (P33033 whole entry) above

[10] = molecular target: Melanocyte-stimulating hormone receptor (Mus musculus) (UniProt Q01727); assay: Ratio of IC50 for MDE6-82-1c to IC50 for test compound for displacement of [125I]-NDP-MSH from mouse melanocortin receptor 1 […] incubated for 1 hr by automatic gamma counting method
Melanocyte-stimulating hormone receptor (Mus musculus), sequence (Q01727 whole entry, looked up): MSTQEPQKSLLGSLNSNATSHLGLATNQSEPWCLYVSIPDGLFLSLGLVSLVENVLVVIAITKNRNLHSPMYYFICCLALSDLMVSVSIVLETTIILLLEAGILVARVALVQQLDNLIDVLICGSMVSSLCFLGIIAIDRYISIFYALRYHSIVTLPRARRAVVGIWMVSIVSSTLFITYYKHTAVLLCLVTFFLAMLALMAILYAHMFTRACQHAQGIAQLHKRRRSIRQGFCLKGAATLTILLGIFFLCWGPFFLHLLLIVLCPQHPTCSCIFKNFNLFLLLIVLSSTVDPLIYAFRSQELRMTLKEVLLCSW

Melanocortin receptor 5 [11] = molecular target: T3, Melanocortin receptor 5; assay: Agonist activity at mouse melanocortin receptor 5 expressed in HEK293 cells assessed as stimulation of cAMP accumulation incubated for 2 hrs by cAMP Alpha-screen assay; format: functional, cell-based
[12] = molecular target: Melanocortin receptor 3 (Mus musculus) (UniProt P33033); assay: Ratio of IC50 for MDE6-82-1c to IC50 for test compound for displacement of [125I]-NDP-MSH from mouse melanocortin receptor 3 expressed in HEK293 cell mebranes incubated for 1 hr by automatic gamma counting method
Procedure, shortened: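 Whole stably transfected HEK293 cells (>90% confluent) incubated 1 h at 37°C, 5% CO2, in DMEM with 0.1% BSA. […] Cells washed, lysed with NaOH/Triton X-100, and counted by gamma counter. Specific binding normalized to nonradioactive NDP-MSH. IC50 from duplicates in two experiments (mean ± SD). Fold difference taken against the Dap-containing parent control.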

Melanocortin receptor 3 [13] = molecular target: T2, Melanocortin receptor 3; assay: Agonist activity at mouse melanocortin receptor 3 expressed in HEK293 cells assessed as stimulation of cAMP accumulation incubated for 2 hrs by cAMP Alpha-screen assay; format: functional, cell-based
Melanocortin receptor 4 [14] = molecular target: T4, Melanocortin receptor 4; assay: Agonist activity at mouse melanocortin receptor 4 expressed in HEK293 cells assessed as stimulation of cAMP accumulation incubated for 2 hrs by cAMP Alpha-screen assay; format: functional, cell-based
[15] = molecular target: Melanocyte-stimulating hormone receptor (Mus musculus) (UniProt Q01727); assay: Agonist activity at mouse melanocortin receptor 1 expressed in HEK293 cells assessed as stimulation of cAMP accumulation at 100 uM incubated for 2 hrs by cAMP Alpha-screen assay relative to control; format: functional, cell-based
[16] = molecular target: Melanocortin receptor 5 (Mus musculus) (UniProt P41149); assay: Ratio of IC50 for MDE6-82-1c to IC50 for test compound for displacement of [125I]-NDP-MSH from mouse melanocortin receptor 5 […] incubated for 1 hr by automatic gamma counting method
Melanocortin receptor 5 (Mus musculus), sequence (P41149 whole entry): as the sequence (P41149 whole entry) above

[17] = molecular target: Melanocortin receptor 5 (Mus musculus) (UniProt P41149); assay: Ratio of IC50 for MDE6-82-3c to IC50 for test compound for displacement of [125I]-NDP-MSH from mouse melanocortin receptor 5 expressed in HEK293 cell mebranes incubated for 1 hr by automatic gamma counting method
Procedure, shortened: (§2)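 Cells washed, lysed 10 min with 0.1 M NaOH/1% Triton X-100, then gamma-counted. Specific binding defined with unlabelled NDP-MSH and normalized to it. Duplicate wells, two experiments. IC50 by non-linear fit. Fold difference taken relative to the Asn-parent macrocycle control.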

[18] = molecular target: Melanocortin receptor 4 (Mus musculus) (UniProt P56450); assay: Ratio of IC50 for MDE6-82-3c to IC50 for test compound for displacement of [125I]-NDP-MSH from mouse melanocortin receptor 4 expressed in HEK293 cell mebranes incubated for 1 hr by automatic gamma counting method; procedure, shortened: as §2
[19] = molecular target: Melanocyte-stimulating hormone receptor (Mus musculus) (UniProt Q01727); assay: Ratio of IC50 for MDE6-82-3c to IC50 for test compound for displacement of [125I]-NDP-MSH from mouse melanocortin receptor 1 expressed in HEK293 cell mebranes incubated for 1 hr by automatic gamma counting method; procedure, shortened: as §2
Melanocortin receptor 4 [20] = molecular target: T1, Melanocortin receptor 4; assay: Ratio of IC50 for MDE6-82-3c to IC50 for test compound for displacement of [125I]-NDP-MSH from human melanocortin receptor 4 expressed in HEK293 cell membranes incubated for 1 hr by automatic gamma counting method; procedure, shortened: as §2
[21] = molecular target: Melanocortin receptor 3 (Mus musculus) (UniProt P33033); assay: Ratio of IC50 for MDE6-82-3c to IC50 for test compound for displacement of [125I]-NDP-MSH from mouse melanocortin receptor 3 expressed in HEK293 cell mebranes incubated for 1 hr by automatic gamma counting method; procedure, shortened: as §2
[22] = molecular target: Melanocortin receptor 5 (Mus musculus) (UniProt P41149); assay: Inverse agonist activity at mouse melanocortin receptor 5 expressed in HEK293 cells assessed as inhibition of basal cAMP accumulation at 100 uM incubated for 2 hrs by cAMP Alpha-screen assay relative to control; format: functional, cell-based; procedure, shortened: as §1
[23] = molecular target: T5, Melanocyte-stimulating hormone receptor (Mus musculus, UniProt Q01727); assay: Displacement of [125I]-NDP-MSH from mouse melanocortin receptor 1 expressed in HEK293 cell mebranes incubated for 1 hr by automatic gamma counting method; format: cell-based; procedure, shortened: as §2
T5 sequence (Q01727 whole entry): as the sequence (Q01727 whole entry, looked up) above

Melanocortin receptor 3 [24] = molecular target: T2, Melanocortin receptor 3; assay: Displacement of [125I]-NDP-MSH from mouse melanocortin receptor 3 expressed in HEK293 cell mebranes incubated for 1 hr by automatic gamma counting method; format: cell-based
[25] = molecular target: T5, Melanocyte-stimulating hormone receptor; assay: Agonist activity at mouse melanocortin receptor 1 expressed in HEK293 cells assessed as stimulation of cAMP accumulation incubated for 2 hrs by cAMP Alpha-screen assay; format: functional, cell-based

SMILES	Ratio IC50 (Melanocortin receptor 4 [1])	Activity (Melanocortin receptor 4 [5])	Ratio IC50 [7]	Ratio IC50 [10]	EC50 (Melanocortin receptor 5 [11]) [µM]	Ratio IC50 [12]	EC50 (Melanocortin receptor 3 [13]) [µM]	EC50 (Melanocortin receptor 4 [14]) [µM]	Activity [15] [%]	Ratio IC50 [16]	Ratio IC50 [18]	Ratio IC50 (Melanocortin receptor 4 [20])	Activity [3] [%]	IC50 (Melanocortin receptor 5 [4]) [µM]	other results
C[C@@H]1NC(=O)[C@H](CN)NC(=O)[C@H](Cc2ccccc2)NC(=O)[C@H](Cc2ccccc2)NC(=O)[C@H](CS)NC(=O)[C@@H]2CCCN2C(=O)[C@H]2CCCN2C(=O)[C@H](Cc2ccccc2)NC1=O (cyclo(PCFF[Dap]AF[dP]))	2100	inactive	5200	6	> 100	15	–	–	–	–	–	–	42	> 100	Kb (Melanocortin receptor 3 [2]): > 10 µM; Kb (Melanocortin receptor 4 [6]): > 10 µM; Kb (Melanocortin receptor 4 [8]): > 10 µM; Activity [9]: 29%
C[C@@H]1NC(=O)[C@H](CC(N)=O)NC(=O)[C@H](Cc2ccccc2)NC(=O)[C@H](Cc2ccc(O)cc2)NC(=O)[C@H](CCCNC(=N)N)NC(=O)[C@@H]2CCCN2C(=O)[C@H]2CCCN2C(=O)[C@H](Cc2ccccc2)NC1=O (cyclo(PRYFNAF[dP]))	–	Active	–	–	–	–	> 100	> 100	–	–	100	2000	–	> 100	inhibition [22]: 35%; IC50 [23]: > 100 µM; IC50 (Melanocortin receptor 3 [24]): > 100 µM; EC50 [25]: > 100 µM
C[C@@H]1NC(=O)[C@H](CN)NC(=O)[C@H](Cc2ccccc2)NC(=O)[C@H](Cc2ccc(O)cc2)NC(=O)[C@H](CCCNC(=N)N)NC(=O)[C@@H]2CCCN2C(=O)[C@H]2CCCN2C(=O)[C@H](Cc2ccccc2)NC1=O (cyclo(RYF[Dap]AF[dP]P))	100	Active	70	4	> 100	9	> 100	> 100	48	20	–	–	–	–	–

Continued, in another order:

Ratio IC50 (Melanocortin receptor 4 [1])	Activity (Melanocortin receptor 4 [5])	Ratio IC50 [7]	Ratio IC50 [10]	EC50 (Melanocortin receptor 5 [11]) [µM]	Ratio IC50 [12]	EC50 (Melanocortin receptor 3 [13]) [µM]	EC50 (Melanocortin receptor 4 [14]) [µM]	Activity [15] [%]	Ratio IC50 [16]	Ratio IC50 [18]	Ratio IC50 (Melanocortin receptor 4 [20])	SMILES	Activity [3] [%]	IC50 (Melanocortin receptor 5 [4]) [µM]	other results
400	inactive	500	5	> 100	5	> 100	> 100	56	7	–	–	C[C@@H]1NC(=O)[C@H](CN)NC(=O)[C@H](Cc2ccccc2)NC(=O)[C@H](Cc2ccccc2)NC(=O)[C@H](Cc2c[nH]cn2)NC(=O)[C@@H]2CCCN2C(=O)[C@H]2CCCN2C(=O)[C@H](Cc2ccccc2)NC1=O (cyclo(PHFF[Dap]AF[dP]))	–	–	–
–	Active	–	–	> 100	–	> 100	–	23	–	2	3	CC(C)[C@@H]1NC(=O)[C@H](CC(N)=O)NC(=O)[C@H](Cc2ccccc2)NC(=O)[C@H](Cc2ccccc2)NC(=O)[C@H](CCCNC(=N)N)NC(=O)[C@@H]2CCCN2C(=O)[C@H]2CCCN2C(=O)[C@H](Cc2ccccc2)NC1=O (cyclo(PRFFNVF[dP]))	16	–	Ratio IC50 [17]: 2; Ratio IC50 [19]: 2; Ratio IC50 [21]: 3

Source: ChEMBL document CHEMBL4354837 (J Med Chem, 2020)
